Assay results published in ChEMBL document CHEMBL1649302, “New small-molecule inhibitor class targeting human immunodeficiency virus type 1 virion maturation” (Antimicrob Agents Chemother, 2009).

Experiments:
[1] = Cytotoxicity against human PM1 cells after 5 days by XTT assay; type: cell-based
Procedure, shortened: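 CC50 in uninfected PM1 cells was measured by the XTT dye-reduction method: XTT/PMS for 4 h, absorbance at 450 nm, 50% of compound-free formazan.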

[2] = test system: Human immunodeficiency virus 1; assay: Antiviral activity against HIV1 92HT594 infected in human MT2 cells assessed as inhibition of viral p24 antigen production after 5 days; type: functional, organism-based; conditions: Human immunodeficiency virus 1, 92HT594, MT2, 120 h
Procedure, shortened: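 PM1 cells (NL4-3, Ba-L) or MT-2 cells (92HT594, 92HT599) were infected at MOI 0.16 for 2 h and washed. They were plated at 1 × 10⁴ cells/well (2 × 10⁵/ml) onto half-log compound dilutions. Supernatant p24 was quantified by ELISA at day 5. EC50 was the concentration giving a 50% decrease versus infected, compound-free cells.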

[3] = test system: Human immunodeficiency virus 1; assay: Antiviral activity against HIV1 NL4-3 infected in human HeLa cells assessed as decrease in single-cycle viral infection after 72 hrs by beta-galactosidase reporter gene assay; type: functional, organism-based; conditions: Human immunodeficiency virus 1, NL4-3, HeLa
Procedure, shortened: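 HeLa CD4 LTR/beta-Gal cells (1 × 10⁴/well, DMEM + 10% FBS) were pre-dosed with half-log compound dilutions. They were infected at MOI 0.03 with single-cycle NL4-3 reporter virus made by cotransfecting HEK 293 cells with pNL4-3deltaEnv and an NL4-3 envelope vector. EC50 is from beta-gal reporter activity relative to infected untreated cells, across three experiments.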

[4] = test system: Human immunodeficiency virus 1; assay: Antiviral activity against HIV1 harboring capsid I201V mutant protein infected in human HeLa cells assessed as decrease in viral infection after 72 hrs by beta-galactosidase reporter gene assay; type: functional, organism-based; conditions: Human immunodeficiency virus 1, HeLa
[5] = test system: Human immunodeficiency virus 1; assay: Selectivity ratio of EC50 for HIV1 harboring capsid I201V mutant protein infected in human HeLa cells to EC50 for wild type HIV1 infected in human HeLa cells; type: functional
Procedure, shortened: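 MT-2 cells were infected for 2 h with wild-type NL4-3 or recombinant NL4-3 carrying CA I201V or SP1 A1V. They were then cocultured with HeLa CD4 LTR/beta-Gal indicator cells in serially diluted compound. Beta-gal reporter was read after 4 days. EC50s are means ± SD of 3–6 experiments. Fold change is mutant EC50 divided by wild-type EC50.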

[6] = test system: Human immunodeficiency virus 1; assay: Antiviral activity HIV1 3B infected in human PBMC after 7 days by scintillation counting; type: functional, organism-based; conditions: Human immunodeficiency virus 1, 3B, 168 h
Procedure, shortened: (§1)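 PBMCs came from buffy coats pooled from 3–4 seronegative donors, were PHA-stimulated (1.5 μg/ml, 3 days) and frozen. Thawed cells were infected 1 h at 37°C with virus input set by TCID50, then pelleted and resuspended in IL-2 (10 ng/ml). They were plated at 4 × 10⁵ cells/ml onto compounds for 7 days at 37°C. Supernatant RT activity was measured by Quan-T-RT scintillation assay.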

[7] = test system: Human immunodeficiency virus 1; assay: Antiviral activity HIV1 ROJO infected in human PBMC after 7 days by scintillation counting; type: functional, organism-based; conditions: Human immunodeficiency virus 1, ROJO, 168 h
Procedure, shortened: (§2)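 Fresh PBMCs from HIV/HBV-seronegative donors were PHA-stimulated (4 μg/ml, 48–72 h) and kept with IL-2 (20 U/ml), with at least two donors pooled. Cells were seeded at 5 × 10⁴/well and infected (final MOI ≅0.1) with nine compound concentrations in triplicate wells. After 7 days, reverse transcriptase activity was measured in cell-free supernatant.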

[8] = test system: Human immunodeficiency virus 1; assay: Antiviral activity HIV1 91US005 infected in human PBMC after 7 days by scintillation counting; type: functional, organism-based; conditions: Human immunodeficiency virus 1, 91US005, 168 h; procedure, shortened: as §2
[9] = test system: Human immunodeficiency virus 1; assay: Antiviral activity HIV1 92BR017 infected in human PBMC after 7 days by scintillation counting; type: functional, organism-based; conditions: Human immunodeficiency virus 1, 92BR017, 168 h; procedure, shortened: as §1
[10] = test system: Human immunodeficiency virus 1; assay: Antiviral activity HIV1 92HT596 infected in human PBMC after 7 days by scintillation counting; type: functional, organism-based; conditions: Human immunodeficiency virus 1, 92HT596, 168 h; procedure, shortened: as §1
[11] = test system: Human immunodeficiency virus 1; assay: Antiviral activity HIV1 92RW009 infected in human PBMC after 7 days by scintillation counting; type: functional, organism-based; conditions: Human immunodeficiency virus 1, 92RW009, 168 h; procedure, shortened: as §1
[12] = test system: Human immunodeficiency virus 1; assay: Antiviral activity HIV1 92US660 infected in human PBMC after 7 days by scintillation counting; type: functional, organism-based; conditions: Human immunodeficiency virus 1, 92US660, 168 h; procedure, shortened: as §2
[13] = test system: Human immunodeficiency virus 1; assay: Antiviral activity HIV1 93BR029 infected in human PBMC after 7 days by scintillation counting; type: functional, organism-based; conditions: Human immunodeficiency virus 1, 93BR029, 168 h; procedure, shortened: as §1
[14] = test system: Human immunodeficiency virus 1; assay: Antiviral activity HIV1 93TH074 infected in human PBMC after 7 days by scintillation counting; type: functional, organism-based; conditions: Human immunodeficiency virus 1, 93TH074, 168 h; procedure, shortened: as §1
[15] = test system: Human immunodeficiency virus 1; assay: Antiviral activity HIV1 CMU06 infected in human PBMC after 7 days by scintillation counting; type: functional, organism-based; conditions: Human immunodeficiency virus 1, CMU06, 168 h; procedure, shortened: as §1
[16] = Therapeutic index, ratio of CC50 for human PBMC to EC50 for HIV1 91US056 infected in human PBMC; conditions: read-out: TI
Procedure, shortened: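 TI was the mean PBMC CC50 divided by the mean EC50 from the 7-day PBMC reverse transcriptase assay.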

[17] = Therapeutic index, ratio of CC50 for human PBMC to EC50 for HIV1 92BR030 infected in human PBMC; conditions: read-out: TI
Procedure, shortened: (§3)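 PHA-stimulated (4 μg/ml, 48 to 72 h) PBMCs pooled from at least two seronegative donors, kept with 20 U/ml IL-2, plated at 5 × 10⁴ cells/well. Infected with clinical isolate (final MOI ≅0.1) alongside nine compound concentrations in triplicate wells, 7 days. Supernatant reverse transcriptase activity measured. TI is mean PBMC CC50 divided by mean EC50.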

[18] = Therapeutic index, ratio of CC50 for human PBMC to EC50 for HIV1 92HT599 infected in human PBMC; conditions: read-out: TI
Procedure, shortened: (§4)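 Frozen PHA-stimulated (1.5 μg/ml, 3 days) buffy-coat PBMCs pooled from three or four seronegative donors. Infected with a TCID50-based virus input per 10⁶ cells for 1 h at 37°C, then pelleted and resuspended in 10 ng/ml IL-2. Plated at 4 × 10⁵ cells/ml on compound dilutions for 7 days at 37°C. Supernatant RT measured by Quan-T-RT. TI is mean CC50 divided by mean EC50.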

[19] = Therapeutic index, ratio of CC50 for human PBMC to EC50 for HIV1 92RW009 infected in human PBMC; conditions: read-out: TI; procedure, shortened: as §4
[20] = Therapeutic index, ratio of CC50 for human PBMC to EC50 for HIV1 92US072 infected in human PBMC; conditions: read-out: TI; procedure, shortened: as §3
[21] = Therapeutic index, ratio of CC50 for human PBMC to EC50 for HIV1 92US660 infected in human PBMC; conditions: read-out: TI; procedure, shortened: as §3
[22] = Therapeutic index, ratio of CC50 for human PBMC to EC50 for HIV1 93BR029 infected in human PBMC; conditions: read-out: TI; procedure, shortened: as §4
[23] = Therapeutic index, ratio of CC50 for human PBMC to EC50 for HIV1 96USHIPS7 infected in human PBMC; conditions: read-out: TI; procedure, shortened: as §3
[24] = Therapeutic index, ratio of CC50 for human PBMC to EC50 for HIV1 98IN022 infected in human PBMC; conditions: read-out: TI; procedure, shortened: as §4

Work on `CC(C)(C)c1ccc(C(Cn2cccc(C(F)(F)F)c2=O)NC2Cc3ccccc3C2)cc1` (centres undefined) yielded a CC50 at 120 h [1] of 19000 nM, an EC50 [2] of 240 nM and an EC50 [3] of over 10000 nM. For the same molecule, the EC50 [4] was over 10000 nM, the “Ratio EC50” value [5] was over 49 and the EC50 [6] was 320 nM. The EC50 [7] was over 17000 nM, the EC50 [8] was over 17000 nM and the EC50 [9] was 120 nM. It also gave an EC50 [10] of 320 nM, an EC50 [11] of 1400 nM and an EC50 [12] of 12000 nM. For the same molecule, the EC50 [13] was 570 nM, the EC50 [14] was 120 nM and the EC50 [15] was 1200 nM. It also gave a selectivity ratio [16] of under 1, a selectivity ratio [17] of under 1 and a selectivity ratio [18] of 12. For the same molecule, the selectivity ratio [19] was 12, the selectivity ratio [20] was 3400 and the selectivity ratio [21] was 1. It also gave a selectivity ratio [22] of 30, a selectivity ratio [23] of under 1 and a selectivity ratio [24] of 13.
